Reference: ChEMBL document CHEMBL2424622, “Development of amino-pyrimidine inhibitors of c-Jun N-terminal kinase (JNK): kinase profiling guided optimization of a 1,2,3-benzotriazole lead” (Bioorg Med Chem Lett, 2013)

Columns and labels:
[1] = target: T1, 3-phosphoinositide-dependent protein kinase 1 (Homo sapiens) (UniProt O15530); test: Competitive binding affinity to PDPK1 (unknown origin) at 10 uM in presence of ATP relative to control
T1 sequence (whole entry): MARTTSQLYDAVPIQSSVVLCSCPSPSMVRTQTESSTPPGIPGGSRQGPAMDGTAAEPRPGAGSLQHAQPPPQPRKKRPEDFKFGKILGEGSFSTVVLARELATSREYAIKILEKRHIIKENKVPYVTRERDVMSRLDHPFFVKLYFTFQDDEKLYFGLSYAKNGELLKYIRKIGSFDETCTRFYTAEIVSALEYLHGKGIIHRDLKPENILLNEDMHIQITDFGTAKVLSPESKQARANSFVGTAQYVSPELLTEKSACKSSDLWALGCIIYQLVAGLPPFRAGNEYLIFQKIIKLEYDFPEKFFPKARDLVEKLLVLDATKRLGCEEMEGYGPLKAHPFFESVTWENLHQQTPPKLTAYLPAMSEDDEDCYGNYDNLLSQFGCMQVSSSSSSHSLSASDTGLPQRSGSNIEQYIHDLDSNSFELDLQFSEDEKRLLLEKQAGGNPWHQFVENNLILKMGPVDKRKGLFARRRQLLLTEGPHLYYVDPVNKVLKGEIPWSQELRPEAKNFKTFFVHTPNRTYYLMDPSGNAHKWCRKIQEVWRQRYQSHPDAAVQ
Outline: (§1)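 In vitro ATP-site competition binding assay across a diverse panel of 128 kinases, with compound tested at a single concentration. Kinase selectivity scores (S15) were calculated from the panel profiles.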

[2] = target: Casein kinase II subunit alpha (Homo sapiens) (UniProt P68400); test: Competitive binding affinity to CSNK2A1 (unknown origin) at 10 uM in presence of ATP relative to control
[3] = target: Serine/threonine-protein kinase MARK2 (Homo sapiens) (UniProt Q7KZI7); test: Competitive binding affinity to MARK2 (unknown origin) at 10 uM in presence of ATP relative to control; outline: as §1
[4] = target: Tyrosine-protein kinase Fgr (Homo sapiens) (UniProt P09769); test: Competitive binding affinity to FGR (unknown origin) at 10 uM in presence of ATP relative to control
Outline: (§2)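 In vitro ATP-site competition binding assay, part of profiling against a diverse panel of 128 kinases. Each compound was tested at a single concentration of 10 µM. Kinome selectivity was summarized as S15 selectivity scores.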

[5] = target: T2, Serine/threonine-protein kinase 36 (Homo sapiens) (UniProt Q9NRP7); test: Competitive binding affinity to STK36 (unknown origin) at 10 uM in presence of ATP relative to control
T2 sequence (whole entry): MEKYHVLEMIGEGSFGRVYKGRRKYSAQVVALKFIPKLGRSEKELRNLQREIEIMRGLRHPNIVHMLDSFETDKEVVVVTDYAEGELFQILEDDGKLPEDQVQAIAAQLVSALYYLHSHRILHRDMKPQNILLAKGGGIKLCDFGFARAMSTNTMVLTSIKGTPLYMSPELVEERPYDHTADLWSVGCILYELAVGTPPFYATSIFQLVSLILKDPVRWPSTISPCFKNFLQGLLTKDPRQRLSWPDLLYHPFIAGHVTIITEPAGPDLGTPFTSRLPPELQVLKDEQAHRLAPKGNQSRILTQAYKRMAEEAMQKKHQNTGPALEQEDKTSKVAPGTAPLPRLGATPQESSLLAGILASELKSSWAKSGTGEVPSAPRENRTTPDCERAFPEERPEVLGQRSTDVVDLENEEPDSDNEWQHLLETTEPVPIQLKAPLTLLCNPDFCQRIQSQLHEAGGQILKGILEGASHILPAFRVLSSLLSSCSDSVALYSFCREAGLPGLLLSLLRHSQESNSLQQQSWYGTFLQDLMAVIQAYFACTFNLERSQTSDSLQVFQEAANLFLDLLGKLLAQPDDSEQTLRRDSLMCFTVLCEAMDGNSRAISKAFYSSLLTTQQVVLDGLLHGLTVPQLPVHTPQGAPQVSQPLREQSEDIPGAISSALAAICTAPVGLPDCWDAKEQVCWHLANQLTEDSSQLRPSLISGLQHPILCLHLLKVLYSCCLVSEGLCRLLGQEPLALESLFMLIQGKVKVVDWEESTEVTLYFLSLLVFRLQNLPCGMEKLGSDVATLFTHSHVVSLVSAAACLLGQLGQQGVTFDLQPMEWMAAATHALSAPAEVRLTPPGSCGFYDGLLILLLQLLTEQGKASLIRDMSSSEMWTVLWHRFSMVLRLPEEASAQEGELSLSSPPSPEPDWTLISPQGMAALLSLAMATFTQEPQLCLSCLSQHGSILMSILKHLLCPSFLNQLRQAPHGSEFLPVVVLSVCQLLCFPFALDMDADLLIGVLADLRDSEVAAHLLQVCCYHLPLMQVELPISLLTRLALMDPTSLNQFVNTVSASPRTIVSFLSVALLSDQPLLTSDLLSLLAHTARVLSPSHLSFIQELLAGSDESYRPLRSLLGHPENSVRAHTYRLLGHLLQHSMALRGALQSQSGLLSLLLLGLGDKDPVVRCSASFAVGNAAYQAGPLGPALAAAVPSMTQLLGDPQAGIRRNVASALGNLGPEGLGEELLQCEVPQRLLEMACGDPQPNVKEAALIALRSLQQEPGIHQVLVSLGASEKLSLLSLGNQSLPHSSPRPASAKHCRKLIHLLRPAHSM
Outline: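 In vitro ATP-site competition binding assay across a diverse panel of 128 kinases, with each compound tested at a single concentration. Kinase binding is expressed relative to control.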

[6] = target: Receptor-interacting serine/threonine-protein kinase 2 (Homo sapiens) (UniProt O43353); test: Competitive binding affinity to RIPK2 (unknown origin) at 10 uM in presence of ATP relative to control; outline: as §1
[7] = target: Leukocyte tyrosine kinase receptor (Homo sapiens) (UniProt P29376); test: Competitive binding affinity to LTK (unknown origin) at 10 uM in presence of ATP relative to control; outline: as §2
Leukocyte tyrosine kinase receptor (Homo sapiens), sequence (P29376 whole entry): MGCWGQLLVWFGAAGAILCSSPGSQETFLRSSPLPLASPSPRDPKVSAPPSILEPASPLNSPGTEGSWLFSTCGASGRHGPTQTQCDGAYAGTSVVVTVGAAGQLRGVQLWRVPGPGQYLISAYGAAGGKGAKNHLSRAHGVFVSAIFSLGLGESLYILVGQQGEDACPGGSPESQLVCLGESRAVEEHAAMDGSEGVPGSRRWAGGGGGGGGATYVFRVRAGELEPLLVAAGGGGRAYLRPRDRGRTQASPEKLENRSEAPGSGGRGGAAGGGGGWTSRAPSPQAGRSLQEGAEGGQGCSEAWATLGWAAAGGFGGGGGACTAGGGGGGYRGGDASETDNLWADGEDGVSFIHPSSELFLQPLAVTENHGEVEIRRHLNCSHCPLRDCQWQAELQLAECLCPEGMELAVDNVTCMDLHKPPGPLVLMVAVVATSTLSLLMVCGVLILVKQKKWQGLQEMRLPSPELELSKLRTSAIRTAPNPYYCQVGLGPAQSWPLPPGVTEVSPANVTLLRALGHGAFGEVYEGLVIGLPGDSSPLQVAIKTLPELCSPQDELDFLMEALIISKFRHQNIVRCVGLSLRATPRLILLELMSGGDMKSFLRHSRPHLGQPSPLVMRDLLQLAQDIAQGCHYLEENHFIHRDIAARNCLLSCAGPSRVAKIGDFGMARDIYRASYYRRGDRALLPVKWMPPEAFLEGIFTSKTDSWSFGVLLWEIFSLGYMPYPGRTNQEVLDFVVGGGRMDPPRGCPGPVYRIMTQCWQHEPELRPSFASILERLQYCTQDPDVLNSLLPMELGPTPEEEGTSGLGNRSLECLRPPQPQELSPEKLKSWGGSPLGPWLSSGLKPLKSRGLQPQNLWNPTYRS

Receptor-interacting serine/threonine-protein kinase 2 (Homo sapiens), sequence (O43353 whole entry): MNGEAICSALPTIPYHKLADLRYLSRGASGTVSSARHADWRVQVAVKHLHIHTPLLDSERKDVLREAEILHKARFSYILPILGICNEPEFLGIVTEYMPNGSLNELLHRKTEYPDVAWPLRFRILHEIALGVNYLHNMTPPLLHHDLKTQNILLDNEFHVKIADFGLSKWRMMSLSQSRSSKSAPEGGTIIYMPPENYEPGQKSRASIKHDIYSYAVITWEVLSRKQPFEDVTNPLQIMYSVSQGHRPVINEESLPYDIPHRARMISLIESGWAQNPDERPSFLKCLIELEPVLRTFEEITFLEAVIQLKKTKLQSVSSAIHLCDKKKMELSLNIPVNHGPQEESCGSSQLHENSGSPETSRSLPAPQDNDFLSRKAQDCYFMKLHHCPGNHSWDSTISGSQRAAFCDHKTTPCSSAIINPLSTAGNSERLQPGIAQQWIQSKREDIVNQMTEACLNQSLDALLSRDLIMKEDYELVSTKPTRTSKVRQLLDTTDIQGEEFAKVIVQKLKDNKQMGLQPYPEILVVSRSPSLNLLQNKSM
Tyrosine-protein kinase Fgr (Homo sapiens), sequence (P09769 2-529 limits assumed): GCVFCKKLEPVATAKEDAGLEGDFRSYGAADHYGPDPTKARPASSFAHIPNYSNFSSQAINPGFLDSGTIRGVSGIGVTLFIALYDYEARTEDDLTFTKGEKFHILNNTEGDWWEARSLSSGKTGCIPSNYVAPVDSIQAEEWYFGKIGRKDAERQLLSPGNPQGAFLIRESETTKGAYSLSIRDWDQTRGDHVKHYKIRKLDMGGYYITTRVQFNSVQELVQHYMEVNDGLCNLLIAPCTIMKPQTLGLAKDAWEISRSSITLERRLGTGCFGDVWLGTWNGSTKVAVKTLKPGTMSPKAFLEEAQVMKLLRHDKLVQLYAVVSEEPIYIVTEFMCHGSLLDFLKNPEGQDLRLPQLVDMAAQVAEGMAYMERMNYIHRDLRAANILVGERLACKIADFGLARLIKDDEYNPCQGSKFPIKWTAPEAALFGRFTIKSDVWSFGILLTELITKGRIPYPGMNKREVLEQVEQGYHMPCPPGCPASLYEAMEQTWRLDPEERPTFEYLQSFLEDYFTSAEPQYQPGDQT
Serine/threonine-protein kinase MARK2 (Homo sapiens), sequence (Q7KZI7 whole entry): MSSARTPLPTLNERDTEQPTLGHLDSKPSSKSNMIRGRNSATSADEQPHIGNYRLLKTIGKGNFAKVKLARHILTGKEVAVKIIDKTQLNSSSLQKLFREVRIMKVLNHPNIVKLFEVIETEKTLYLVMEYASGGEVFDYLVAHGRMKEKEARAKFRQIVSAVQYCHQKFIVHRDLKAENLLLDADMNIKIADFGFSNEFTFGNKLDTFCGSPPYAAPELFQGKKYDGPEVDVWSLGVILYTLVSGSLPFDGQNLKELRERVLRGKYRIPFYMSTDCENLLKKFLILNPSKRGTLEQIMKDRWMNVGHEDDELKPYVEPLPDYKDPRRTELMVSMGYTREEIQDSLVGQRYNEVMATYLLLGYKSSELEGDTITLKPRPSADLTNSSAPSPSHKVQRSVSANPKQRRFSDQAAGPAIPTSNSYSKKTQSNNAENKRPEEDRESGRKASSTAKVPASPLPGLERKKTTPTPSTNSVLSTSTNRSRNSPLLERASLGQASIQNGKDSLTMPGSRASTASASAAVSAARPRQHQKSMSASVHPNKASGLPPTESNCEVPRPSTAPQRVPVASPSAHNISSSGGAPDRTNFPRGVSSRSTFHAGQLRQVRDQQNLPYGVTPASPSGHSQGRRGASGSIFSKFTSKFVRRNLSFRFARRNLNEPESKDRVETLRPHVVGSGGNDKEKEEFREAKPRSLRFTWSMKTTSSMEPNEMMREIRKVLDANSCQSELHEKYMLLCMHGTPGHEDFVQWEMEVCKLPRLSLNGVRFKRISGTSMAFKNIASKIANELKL
Casein kinase II subunit alpha (Homo sapiens), sequence (P68400 whole entry, looked up): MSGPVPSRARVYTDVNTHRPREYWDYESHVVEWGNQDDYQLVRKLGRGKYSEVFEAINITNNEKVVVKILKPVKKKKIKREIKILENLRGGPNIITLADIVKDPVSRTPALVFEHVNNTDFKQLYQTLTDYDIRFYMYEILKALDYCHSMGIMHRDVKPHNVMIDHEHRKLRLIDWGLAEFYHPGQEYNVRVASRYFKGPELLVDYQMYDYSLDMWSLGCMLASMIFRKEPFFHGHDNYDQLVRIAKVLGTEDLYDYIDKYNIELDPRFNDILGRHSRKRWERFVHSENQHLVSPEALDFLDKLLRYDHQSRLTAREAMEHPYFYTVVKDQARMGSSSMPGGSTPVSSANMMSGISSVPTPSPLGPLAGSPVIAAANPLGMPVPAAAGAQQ

Structure (SMILES)	inhibition [1]	inhibition [2]	inhibition [3]	inhibition [4]	inhibition [5]	inhibition [6]	inhibition [7]
O[C@H]1CC[C@H](Nc2nccc(-c3n[nH]c4ccccc34)n2)CC1	97%	98%	88%	80%	99%	< 50%	100%
O[C@H]1CC[C@H](Nc2nccc(-n3ccc4ccccc43)n2)CC1	< 50%	< 50%	< 50%	< 50%	84%	< 50%	< 50%
O[C@H]1CC[C@H](Nc2nccc(-n3ncc4ccccc43)n2)CC1	< 50%	87%	< 50%	< 50%	97%	< 50%	< 50%

The remaining lines, values ahead:

inhibition [1]	inhibition [2]	inhibition [3]	inhibition [4]	inhibition [5]	inhibition [6]	inhibition [7]	Structure (SMILES)
< 50%	99%	78%	80%	100%	< 50%	< 50%	N[C@H]1CC[C@H](Nc2nccc(-n3nnc4ccccc43)n2)CC1
< 50%	71%	< 50%	82%	95%	< 50%	< 50%	O=C([C@H]1CC[C@H](Nc2nccc(-n3nnc4ccccc43)n2)CC1)N1CCOCC1
< 50%	80%	< 50%	75%	96%	66%	< 50%	O[C@H]1CC[C@H](Nc2nccc(-n3nnc4ccccc43)n2)CC1
